The source of these data is paper PMC9218293 (Molecular Therapy Oncolytics, 2022).

Usually IC50 stands for the point on the concentration scale where inhibition reaches its midpoint.

For test [1], the system named is TME of YUMM1.7R-derived tumors. The test can be described thus: Flow cytometry of tumor-infiltrating immune cells. In kind it is in vivo, C57BL/6 mice. Conditions: VEM 20 mg/kg i.p. daily, n = 6. Background: A flow cytometer gives signals particle by particle.
Test [2] relates to P-ERK1/2 (Thr202/Tyr204) in YUMM1.7R cells. The test can be described thus: Immunoblotting for P-ERK1/2 after vemurafenib. It is filed as cell-based, mouse. The settings on record: vemurafenib 5 μM; YUMM1.7R condition 1; immunoblot; Figure S1C. (In general: Immunoblotting shows a protein as a band on a membrane.)
Test [3] concerns P-ERK1/2 (Thr202/Tyr204) in YUMM1.7P cells. Put plainly: Immunoblotting for P-ERK1/2 after vemurafenib. It is filed as cell-based, mouse. Conditions: vemurafenib 5 μM, immunoblot, Figure S1C.
The subject of test [4] is TME of YUMM1.7P-derived tumors. Put plainly: Flow cytometry of tumor-infiltrating immune cells. Conditions: VEM 20 mg/kg i.p. daily, n = 6. In kind it is in vivo, C57BL/6 mice. An outline of the steps:
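C57BL/6 mice (6–8 weeks) received 3 × 10⁵ YUMM1.7P cells s.c. Vehicle or vemurafenib was given at 20 mg/kg i.p. daily. Tumors were harvested and dissociated to single cells. Dead cells were excluded with fixable viability dye eFluor 506. Populations were gated as frequencies among live/dead⁻CD45⁺ cells: MDSCs CD45⁺CD11b⁺Gr1⁺, TAMs CD45⁺Gr1⁻CD11b⁺F4/80⁺, CD8⁺ T cells CD45⁺CD3⁺CD8⁺. n = 6 mice/group, means ± SEM.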

The test system of test [5] is YUMM1.7P-derived tumors. Put plainly: Syngeneic mouse melanoma model, tumor growth. In kind it is in vivo, C57BL/6 mice. The settings on record: 20 mg/kg i.p. daily; n = 6 mice/group; Figure 1A. In outline:
(§1)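 Tumors were established in C57BL/6 mice (6–8 weeks) by s.c. injection of 3 × 10⁵ YUMM1.7P or YUMM1.7R cells. Daily i.p. vehicle or vemurafenib was given at 20 mg/kg. Tumor size was monitored, n = 6 mice/group, as means ± SEM with two-way ANOVA and Tukey's post hoc test. Mice with tumors >1,500 mm³ were euthanized.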

Test [6] has as its system YUMM1.7R-derived tumors. The test can be described thus: Syngeneic mouse melanoma model, tumor growth and survival. The settings on record: 20 mg/kg i.p. daily; n = 6 mice/group; Figure 1A. In kind it is in vivo, C57BL/6 mice. In outline:
as §1

Test [7] concerns YUMM1.7R cells. Put plainly: WST-8 cell viability assay. It is filed as cell-based. The settings on record: Mus musculus. In outline:
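Resistant YUMM1.7R cells were derived by exposing parental YUMM1.7 cells to vemurafenib for 8–10 weeks, with the concentration escalated from a low (condition 1) or medium (condition 2) start. They were then kept under continuous 5 μM vemurafenib in DMEM/F12 with 10% fetal bovine serum and 1% penicillin/streptomycin at 37°C, 5% CO₂.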
(Tetrazolium dyes change colour on reduction, which living cells bring about.)

Test [8] deals with YUMM1.7P cells. The test can be described thus: WST-8 cell viability assay. The settings on record: Mus musculus, read-out: IC50 value of vemurafenib for YUMM1.7P cells. It is filed as cell-based. An outline of the steps: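 Parental mouse melanoma YUMM1.7 cells (BRAF V600E) were grown in DMEM/F12 with 10% fetal bovine serum and 1% penicillin/streptomycin at 37°C, humidified 5% CO₂.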

Where two headings read alike, the source gives them in different places.

For the compound `CCCS(=O)(=O)Nc1ccc(F)c(C(=O)c2c[nH]c3ncc(-c4ccc(Cl)cc4)cc23)c1F` [vemurafenib], the “frequency of MDSCs” value in test [1] (Figure 1B) is on record as “reduction”; in test [4] (CD45+CD11b+Gr1+, Figure 1B), “significant decrease”. The “frequency of TAMs” value in test [1] (Figure 1C) is on record as “reduction”; in test [4] (CD45+Gr1-CD11b+F4/80+, Figure 1C) it was “significant decrease”. Also, the “frequency of CD8+ T cells” value in test [1] (Figure 1D) was “failed to increase”; in test [4] (CD45+CD3+CD8+, Figure 1D), “increased”. Further, the “frequency of CD3+CD4+ T cells” value in test [1] (Figure S3) and in test [4] (Figure S3) was “No significant change” throughout. Also, the figures for the ERK phosphorylation result in test [2] and in test [3] were “this reduction was dramatically suppressed” and “considerable reduction”, respectively. In test [5], the “inhibition of tumor growth” value is “highly sensitive”. Further, the tumor growth result in test [6] is on record as “unaffected”. Further, the IC50 in test [7] (read-out: IC50, YUMM1.7R (condition 1)) was found to be 10.4 µM; in test [7] (read-out: IC50, YUMM1.7R (condition 2)) it was 9.48 µM; in test [8] it was 3.12 µM.
